{"source": "paper PMC10445456", "about": "(Virus Research, 2023)", "key": {"[1]": {"tested_on": "HCMV-infected HFFs (cyclin H mRNA)", "test": "cyclin H mRNA levels by one-step RT-qPCR in HCMV Merlin-infected HFFs", "type": "cell-based, human", "conditions": "1 µM MBV, HCMV Merlin MOI 0.5, 7 d p.i."}, "[2]": {"biological_target": "T1, CDK7 + pUL97-Flag (Human cytomegalovirus, UniProt P16788)", "T1 sequence (P16788 1-707)": "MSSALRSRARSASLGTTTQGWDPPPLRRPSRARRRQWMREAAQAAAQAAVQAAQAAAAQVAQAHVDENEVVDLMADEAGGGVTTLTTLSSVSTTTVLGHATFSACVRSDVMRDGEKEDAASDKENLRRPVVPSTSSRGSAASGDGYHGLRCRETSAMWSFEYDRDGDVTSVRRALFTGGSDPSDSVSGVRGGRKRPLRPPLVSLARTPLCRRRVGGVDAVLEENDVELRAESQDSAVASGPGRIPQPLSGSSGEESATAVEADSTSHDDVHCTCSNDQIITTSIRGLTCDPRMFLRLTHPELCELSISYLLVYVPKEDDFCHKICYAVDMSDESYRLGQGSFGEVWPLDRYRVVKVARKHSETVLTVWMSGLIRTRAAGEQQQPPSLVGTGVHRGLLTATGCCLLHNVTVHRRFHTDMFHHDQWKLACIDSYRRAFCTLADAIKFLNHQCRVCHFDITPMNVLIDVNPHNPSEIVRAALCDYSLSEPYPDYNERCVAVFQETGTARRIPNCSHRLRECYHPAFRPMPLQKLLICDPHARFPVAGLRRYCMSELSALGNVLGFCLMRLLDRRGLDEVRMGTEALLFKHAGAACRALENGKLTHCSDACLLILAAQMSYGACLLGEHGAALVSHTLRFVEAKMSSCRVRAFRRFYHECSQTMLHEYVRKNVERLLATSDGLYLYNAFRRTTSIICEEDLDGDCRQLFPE", "test": "qSox-IVKA of CDK7 + pUL97-Flag samples, CDK7-specific sensor peptide", "type": "biochemical, human / HCMV", "conditions": "0.35 µM MBV", "outline": "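293T cells were transfected with pUL97-Flag or empty vector. At 2 d p.t., CDK7 and/or pUL97-Flag were immunoprecipitated, with a mouse Fc pseudo-IP as control. Eluate in HEPES pH 7.5 enzyme buffer was added to a reaction mix (final 1.0 mM ATP, 10 mM MgCl2, 15 µM CDK7 Sox sensor peptide AQT0459). Fluorescence (Ex355/Em480) was read kinetically at 30°C for about 80 min, in triplicate. Fc/empty-vector background was subtracted and Wb normalization factors applied. Combined-IP activity was related to CDK7 single IP, or pUL97-only activity was subtracted. 0.35 µM test compound or DMSO was added to combined samples. Data are from one representative biological replicate.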"}, "[3]": {"tested_on": "CDK7 pSer164 and pThr170", "test": "Wb of CDK7 T-loop phosphorylation in HCMV AD169-infected HFFs", "type": "cell-based, human", "conditions": "0.35 µM MBV from 24 h p.i., harvested 3 d p.i., HCMV AD169 MOI 0.5", "outline": "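HFFs in T75 flasks were infected 1 d after seeding with HCMV AD169, UL97 K355Δ kinase-dead mutant (MOI 0.5) or mock; inoculum was replaced after 90 min at 37°C. AD169-infected cells received 0.35 µM test compound or DMSO at 24 h p.i. Cells were harvested 3 d p.i. for SDS-PAGE/Wb with phosphosite-specific antibodies against CDK7 pSer164 and pThr170.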"}, "[4]": {"biological_target": "human CDK7 (Homo sapiens, UniProt P50613)", "sequence (P50613 whole entry)": "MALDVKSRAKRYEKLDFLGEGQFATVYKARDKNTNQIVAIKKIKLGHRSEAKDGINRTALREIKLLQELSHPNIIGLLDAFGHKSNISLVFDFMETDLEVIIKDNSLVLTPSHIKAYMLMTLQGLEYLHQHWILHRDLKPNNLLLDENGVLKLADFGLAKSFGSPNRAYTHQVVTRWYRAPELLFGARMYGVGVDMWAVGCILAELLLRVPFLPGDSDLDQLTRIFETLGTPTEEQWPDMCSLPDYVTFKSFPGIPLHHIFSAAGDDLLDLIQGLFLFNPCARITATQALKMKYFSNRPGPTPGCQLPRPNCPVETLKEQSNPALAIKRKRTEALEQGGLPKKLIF", "sequence (P51946 whole entry partner)": "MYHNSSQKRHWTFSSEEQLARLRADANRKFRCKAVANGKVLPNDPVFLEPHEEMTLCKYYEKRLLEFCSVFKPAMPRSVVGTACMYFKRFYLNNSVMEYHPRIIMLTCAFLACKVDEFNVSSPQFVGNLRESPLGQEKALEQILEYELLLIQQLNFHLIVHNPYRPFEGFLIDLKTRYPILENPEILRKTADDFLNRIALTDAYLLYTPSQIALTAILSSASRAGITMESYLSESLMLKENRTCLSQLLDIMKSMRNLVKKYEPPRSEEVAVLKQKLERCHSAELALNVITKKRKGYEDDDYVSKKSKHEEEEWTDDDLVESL", "sequence (P51948 whole entry partner)": "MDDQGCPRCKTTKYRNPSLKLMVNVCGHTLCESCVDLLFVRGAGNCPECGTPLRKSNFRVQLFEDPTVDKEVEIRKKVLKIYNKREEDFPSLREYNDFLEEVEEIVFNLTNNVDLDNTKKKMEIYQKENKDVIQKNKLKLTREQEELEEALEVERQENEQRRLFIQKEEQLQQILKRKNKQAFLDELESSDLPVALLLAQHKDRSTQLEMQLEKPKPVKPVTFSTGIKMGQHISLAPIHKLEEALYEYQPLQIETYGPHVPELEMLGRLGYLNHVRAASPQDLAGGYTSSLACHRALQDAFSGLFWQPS", "test": "qSox-IVKA of immunoprecipitated CDK7", "type": "biochemical"}, "[5]": {"biological_target": "T2, vCDK/pUL97 (Human cytomegalovirus, UniProt P16788)", "T2 sequence (P16788 1-707)": "T1 sequence (P16788 1-707)", "test": "qSox-IVKA of immunoprecipitated pUL97-Flag", "type": "biochemical, HCMV"}, "[6]": {"tested_on": "HCMV-infected TEV-1 cells (cyclin H mRNA)", "test": "cyclin H mRNA levels by one-step RT-qPCR in HCMV Merlin-infected TEV-1 cells", "type": "cell-based, human", "conditions": "1 µM MBV, HCMV Merlin MOI 0.5"}, "[7]": {"biological_target": "pUL97-Flag/CDK7 (Homo sapiens, UniProt P50613)", "sequence (P50613 whole entry)": "as the sequence (P50613 whole entry) above", "sequence (P51946 whole entry partner)": "as the sequence (P51946 whole entry partner) above", "sequence (P51948 whole entry partner)": "as the sequence (P51948 whole entry partner) above", "test": "qSox-IVKA of coimmunoprecipitated pUL97-Flag/CDK7, pUL97-specific sensor peptide", "type": "biochemical, HCMV / human", "conditions": "0.01 µM LDC4297"}}}
{"compound": "CC(C)Nc1nc2cc(Cl)c(Cl)cc2n1[C@H]1O[C@@H](CO)[C@H](O)[C@@H]1O", "note": "[MBV, maribavir]", "values": [{"measurement": "reduction of the HCMV-induced increase of cyclin H mRNA levels", "setting": "[1]", "result": 28, "unit": "%"}, {"measurement": "pUL97-mediated increased CDK7 kinase activity (trans-stimulation)", "setting": "[2]", "result": "abolished"}, {"measurement": "CDK7 phosphomarkers pSer164 and pThr170", "setting": "[3]", "result": "modest increase"}, {"measurement": "effect on CDK7 activity", "setting": "[4]; 0.35 µM MBV", "result": "not inhibited"}, {"measurement": "pUL97 kinase activity reduced to", "setting": "[5]; 0.35 µM", "result": 50, "unit": "%"}, {"measurement": "reduction of the HCMV-induced increase of cyclin H mRNA levels", "setting": "[6]", "result": 68, "unit": "%"}]}
{"compound": "recombinant cyclin H: recombinant human cyclin H, full-length, GST-tag, expressed in insect cells (ABIN6699744)", "values": [{"measurement": "increase of in vitro kinase activity of pUL97", "setting": "[5]; exogenous addition of 100 nM recombinant cyclin H", "result": 31.5, "unit": "%"}]}
{"compound": "CC(C)c1cnn2c(NCc3ccccc3-n3cccn3)nc(OC3CCCNC3)nc12", "note": "(stereo not shown) [LDC4297]", "values": [{"measurement": "effect on CDK7 activity", "setting": "[4]; applied concentration of LDC4297 in the IVKA (5 µM)", "result": "completely blocked CDK7 activity"}, {"measurement": "inhibitory effect on pUL97 activity", "setting": "[5]; 5 µM LDC4297", "result": "did not affect pUL97 kinase activity"}, {"measurement": "change in pUL97 activity upon inhibition of CDK7", "setting": "[7]", "result": "no change in pUL97 activity"}]}
